Calls of active or inactive are those of the source. The rule behind the calls is not given here.
How the values were obtained:
Rattus norvegicus [1] = test: Hypoglycemic activity in blood glucose at 2 hr (treated) in the 18-h fasted normal rat at a dose of 100 mg/kg; format: functional
Outline: (§1)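 Sprague-Dawley-derived rats (120–130 g), fasted 18 h, in groups of four. Each got 0.5 mL by stomach tube of test compound (100 mg/kg), tolbutamide (25 mg/kg) or vehicle (carboxymethylcellulose/Polysorbate 80/NaCl/benzyl alcohol in water). Then 1.0 mL 12.5% glucose in 0.9% saline was given s.c. Barbiturate anesthesia at 110 min; vena cava blood drawn 9 min later.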

Rattus norvegicus [2] = species on record: Rattus norvegicus; test: Hypoglycemic activity in the 18-h fasted normal rat with respect to 1-butyl-3-(p-tolylsulphonyl)urea; format: functional
Outline: (§2)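 In 18-h fasted rats (oral dosing, s.c. glucose load), activity was first confirmed, then compounds were retested at half-dose intervals alongside the positive control. Potency relative to tolbutamide came from a parallel line assay.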

Rattus norvegicus [3] = species on record: Rattus norvegicus; test: Hypoglycemic activity in blood glucose at 2 hr (positive control) in the 18-h fasted normal rat; format: functional; outline: as §1
Rattus norvegicus [4] = test: Hypoglycemic activity in the 18-h fasted normal rat with respect to 1-butyl-3-(p-tolylsulphonyl)urea; inactive at 100 mg/kg at the second stage of testing; format: functional, organism-based; design: dose 100 mg/kg; outline: as §2
Rattus norvegicus [5] = species on record: Rattus norvegicus; test: Hypoglycemic activity in blood glucose at 2 hr (positive control) in the fasted-refed rat; format: functional
Outline: (§3)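 Fasted-refed model: rats fasted 18 h, then given 2 mL liquid diet by stomach tube, otherwise handled as in the fasted-rat test. Blood glucose % change read at 2 h.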

Rattus norvegicus [6] = species on record: Rattus norvegicus; test: Hypoglycemic activity in blood glucose at 2 hr (treated) in the fasted-refed rat; format: functional; outline: as §3

Row | SMILES | Change (Rattus norvegicus [1]) [%] | Relative potency (Rattus norvegicus [2]) | Change (Rattus norvegicus [3]) [%] | Relative potency (Rattus norvegicus [4]) | Change (Rattus norvegicus [5]) [%] | Change (Rattus norvegicus [6]) [%]
1 | CC(C)(C)Cc1ccc(CO)c(O)n1 | -40 | 5.3 | -26 |  |  | 
2 | Cc1ccc(C(=O)O)c(O)n1 | 1 |  | -34 | inactive |  | 
3 | O=C(O)c1ccc(CC2CCC2)nc1O | -14 |  | -37 | inactive |  | 
4 | CC(C)(C)Cc1ccc(-c2nn[nH]n2)c(O)n1 | -37 | 1.6 | -34 |  |  | 
5 | CCOC(=O)c1ccc(CC(C)(C)C)nc1O | -54 | 7.4 | -42 |  |  | 
6 | CC(C)CCc1ccc(C(=O)O)c(O)n1 | -4 |  | -28 | inactive |  | 
7 | O=C(O)c1ccc[nH]c1=O | -26 | 0.25 | -33 |  | -55 | -4
8 | CC(C)(C)c1ccc(C(=O)O)c(O)n1 | -69 | 1 | -39 |  | -40 | -58
9 | CC(C)(C)Cc1ccnc(O)c1C(=O)O | -9 |  | -34 | inactive |  | 
10 | Cn1c(CC(C)(C)C)ccc(C(=O)O)c1=O | -3 |  | -34 | inactive |  | 
11 | CC(C)Cc1ccc(C(=O)O)c(O)n1 | -61 | 1 | -34 |  | -48 | -54
12 | CC(C)(C)Cc1ccc(CC(=O)O)c(O)n1 | -25 | 0.25 | -25 |  |  | 
13 | CCCCCc1ccc(C(=O)O)c(O)n1 | -2 |  | -25 | inactive |  | 
14 | CC(C)(C)Cc1ccc(C(=O)O)cn1 | -4 |  | -31 | inactive |  | 
15 | CC(C)(C)CC1=NC(=O)CC=C1 | -1 |  | -36 | inactive |  | 
16 | CCCCCCC(C)(C)Cc1ccc(C(=O)O)c(O)n1 | 8 |  | -37 | inactive |  | 
17 | CC(C)(C)Cc1ccc(C(N)=O)c(O)n1 | 30 |  | -25 | inactive |  | 
18 | CC(C)c1ccc(C(=O)O)c(O)n1 | -23 |  | -26 | inactive |  | 
19 | CC(C)(C)Cc1ccc(C=O)c(O)n1 | -47 | 5.9 | -47 |  |  | 
20 | CCC(C)(C)c1ccc(C(=O)O)c(O)n1 | -67 | 0.9 | -32 |  |  | 
21 | CCCCCCC(C)(C)c1ccc(C(=O)O)c(O)n1 | 5 |  | -37 | inactive |  | 
22 | CC(C)(C)Cc1ccc(C(=O)O)c(O)n1 | -59 | 13 | -39 |  | -40 | -60
23 | CCC(C)(C)Cc1ccc(C(=O)O)c(O)n1 | -54 | 3.8 | -38 |  |  | 
24 | CC(C)Cc1ccc(C(=O)O)c(=O)n1C | -36 | 0.6 | -22 |  |  | 
25 | CC(C)(C)Cc1ccc(C(=O)[O-])c(O)n1.[Na+] | -56 | 7.9 | -26 |  |  | 
